# Assay results reported in paper PMC2266580 (The Journal of General Physiology, 2005).
# Changes are numbered by the printed parent chain. Values joined by “and” are separate entries in the source; they are usually repeats but may differ in a detail not shown here. Identical values can stand only once.
# How the values were obtained:
# Format in all cases: biochemical
# [1] = target: T1, Kir6.2ΔC26 G334 (wild type) channel (Homo sapiens, UniProt Q14654); assay: ATP inhibition of wild-type
# T1 sequence (Q14654 1-364 limits assumed): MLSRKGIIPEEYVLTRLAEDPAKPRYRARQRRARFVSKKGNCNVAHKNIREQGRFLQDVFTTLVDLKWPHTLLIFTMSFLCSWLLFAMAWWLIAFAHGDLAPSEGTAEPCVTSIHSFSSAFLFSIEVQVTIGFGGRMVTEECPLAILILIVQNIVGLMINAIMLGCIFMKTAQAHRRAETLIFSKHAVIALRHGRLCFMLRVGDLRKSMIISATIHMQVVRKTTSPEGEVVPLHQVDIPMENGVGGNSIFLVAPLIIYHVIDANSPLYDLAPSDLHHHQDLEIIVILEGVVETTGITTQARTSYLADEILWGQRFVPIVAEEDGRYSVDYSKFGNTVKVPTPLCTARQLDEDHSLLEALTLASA
# Kir6.2ΔC26 334E channel = assay: ATP inhibition of 334E channels, inside-out patch; settings: read-out: Ki,ATP, Xenopus oocytes, without SUR, −80 mV
# Kir6.2ΔC26 334F channel = assay: ATP inhibition of 334F channels, inside-out patch; settings: read-out: Ki,ATP, Xenopus oocytes, without SUR, −80 mV
# Kir6.2ΔC26 334A channel = assay: ATP inhibition of 334A channels, inside-out patch; settings: read-out: Ki,ATP, Xenopus oocytes, without SUR, −80 mV
# Kir6.2ΔC26 333K channel = assay: ATP inhibition of 333K channels, inside-out patch; settings: read-out: Ki,ATP, Xenopus oocytes, without SUR, n = 6
# [2] = target: T2, Kir6.2/ΔC26/G334R channel (slow burst exit gating patches) (Homo sapiens, UniProt Q14654, G334R); settings: 50 μM protamine
# T2 sequence (Q14654 1-364 G334R limits assumed): T1 sequence (Q14654 1-364 limits assumed) with G334R
# Outline: (§1)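 Channels expressed in Xenopus oocytes: SUR1 plus Kir6.2 for line 1, Kir6.2ΔC26/G334R for line 2. Inside-out patches were held at −80 mV. Pipette contained (mM) 150 KCl, 10 NaCl, 1 CaCl2, 10 EGTA, 10 HEPES, pH 7.4. […] Signals filtered at 4 kHz, sampled at 20 kHz. Half-amplitude event detection, missed-event-corrected duration histogram fits, n = 5, mean ± SEM.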
# [3] = target: wild-type SUR1/Kir6.2 channel (Homo sapiens, UniProt Q14654); settings: 50 μM protamine
# Chain of wild-type SUR1/Kir6.2 channel (Q14654 whole entry): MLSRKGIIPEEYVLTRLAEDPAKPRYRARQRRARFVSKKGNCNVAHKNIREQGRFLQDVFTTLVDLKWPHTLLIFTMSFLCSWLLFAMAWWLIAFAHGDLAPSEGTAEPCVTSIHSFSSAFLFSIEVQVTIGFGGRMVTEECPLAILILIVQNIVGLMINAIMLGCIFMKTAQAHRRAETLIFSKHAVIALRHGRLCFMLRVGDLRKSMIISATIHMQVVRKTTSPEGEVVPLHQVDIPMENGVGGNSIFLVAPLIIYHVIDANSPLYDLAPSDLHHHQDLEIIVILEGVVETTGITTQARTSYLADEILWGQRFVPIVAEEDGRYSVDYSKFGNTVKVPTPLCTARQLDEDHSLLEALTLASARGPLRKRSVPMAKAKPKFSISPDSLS
# Chain of wild-type SUR1/Kir6.2 channel (Q09428 whole entry partner): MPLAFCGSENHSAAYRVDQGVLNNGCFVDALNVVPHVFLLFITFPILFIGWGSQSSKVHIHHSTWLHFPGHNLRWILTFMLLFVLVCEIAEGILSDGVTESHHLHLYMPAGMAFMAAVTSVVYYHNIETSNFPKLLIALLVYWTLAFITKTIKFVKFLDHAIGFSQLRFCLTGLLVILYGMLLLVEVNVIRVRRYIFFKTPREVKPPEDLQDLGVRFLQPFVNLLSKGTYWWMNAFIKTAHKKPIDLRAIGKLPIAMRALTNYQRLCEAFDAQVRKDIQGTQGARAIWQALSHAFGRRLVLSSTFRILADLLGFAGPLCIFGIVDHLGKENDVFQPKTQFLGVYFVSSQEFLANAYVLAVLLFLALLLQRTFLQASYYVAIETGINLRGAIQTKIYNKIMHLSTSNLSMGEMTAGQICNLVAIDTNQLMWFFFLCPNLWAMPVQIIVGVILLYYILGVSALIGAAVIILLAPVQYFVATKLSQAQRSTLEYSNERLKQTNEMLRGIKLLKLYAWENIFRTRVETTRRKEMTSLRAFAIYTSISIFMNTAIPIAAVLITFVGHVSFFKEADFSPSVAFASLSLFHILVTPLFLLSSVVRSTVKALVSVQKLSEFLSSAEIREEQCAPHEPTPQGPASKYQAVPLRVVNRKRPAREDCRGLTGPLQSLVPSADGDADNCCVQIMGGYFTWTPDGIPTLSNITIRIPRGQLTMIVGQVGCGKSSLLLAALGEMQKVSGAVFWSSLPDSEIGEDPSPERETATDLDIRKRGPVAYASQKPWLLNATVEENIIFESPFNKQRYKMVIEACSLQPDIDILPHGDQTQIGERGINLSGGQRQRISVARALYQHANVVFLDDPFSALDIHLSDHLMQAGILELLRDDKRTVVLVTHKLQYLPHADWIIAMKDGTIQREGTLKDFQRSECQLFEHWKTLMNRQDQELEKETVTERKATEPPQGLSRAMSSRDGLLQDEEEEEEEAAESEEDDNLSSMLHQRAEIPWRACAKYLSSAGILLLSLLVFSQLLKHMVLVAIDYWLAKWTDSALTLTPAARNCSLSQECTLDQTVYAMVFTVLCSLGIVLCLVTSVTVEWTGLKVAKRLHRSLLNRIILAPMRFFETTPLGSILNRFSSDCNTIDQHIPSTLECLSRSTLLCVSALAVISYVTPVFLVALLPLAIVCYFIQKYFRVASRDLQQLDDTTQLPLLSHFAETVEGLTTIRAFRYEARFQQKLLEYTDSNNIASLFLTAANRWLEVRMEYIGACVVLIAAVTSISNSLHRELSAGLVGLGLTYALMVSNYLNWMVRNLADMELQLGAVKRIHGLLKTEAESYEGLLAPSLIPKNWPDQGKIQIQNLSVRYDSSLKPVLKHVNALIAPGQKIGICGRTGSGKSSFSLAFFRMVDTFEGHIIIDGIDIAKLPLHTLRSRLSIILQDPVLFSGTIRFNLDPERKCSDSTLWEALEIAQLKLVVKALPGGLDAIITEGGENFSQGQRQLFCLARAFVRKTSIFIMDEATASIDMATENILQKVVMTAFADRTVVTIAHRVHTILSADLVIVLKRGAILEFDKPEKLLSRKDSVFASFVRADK
# Outline: as §1
inhibition of channel activity ([1]; 10 mM ATP),"slope factor αH of Hill fit of ATP inhibition ([1]; wild-type channel, αH free variable)",Ki (Kir6.2ΔC26 334E channel) [µM],Ki (Kir6.2ΔC26 334F channel),Ki (Kir6.2ΔC26 334A channel) [µM],Ki (Kir6.2ΔC26 333K channel) [µM],Compound,"mean open time after protamine ([2]; absence of ATP, n = 5, before protamine 1.9 ± 0.2 ms) [ms]","mean burst time after protamine ([2]; absence of ATP, n = 5, before protamine 80.3 ± 10.7 ms) [ms]",effect on slowed gating from the burst ([2]; all 12 patches),"mean open time after protamine ([3]; absence of ATP, before protamine 2.1 ± 0.2 ms) [ms]","mean burst time after protamine ([3]; absence of ATP, before protamine 48.0 ± 7.4 ms) [ms]","effect on gating from the burst ([3]; cytoplasmic face, all six patches)"
complete inhibition,1.0 ± 0.1,5900 ± 20,3000 µM and 3100 µM,2100 ± 50,2200 ± 300,Nc1ncnc2c1ncn2[C@@H]1O[C@H](COP(=O)(O)OP(=O)([O-])OP(=O)([O-])O)[C@@H](O)[C@H]1O.[Mg+2] [ATP],,,,,,
,,,,,,protamine,1.1 ± 0.2,2.6 ± 1.8,fully restore the fast gating from the burst,1.0 ± 0.2,2.6 ± 0.9,dramatically speeded gating from the burst
